The results in this text go back to ChEMBL document CHEMBL1122464 (J Med Chem, 1983).

A short description of data set [1]: Chromatographic measure of drug lipophilicity. It is filed as physicochemical.
The next data set relates to L1210. As to the kind of experiment: Reduce in the cell count when drug added to the murine L1210 leukemia cell cultures for 70 h. The following applies: Mus musculus, L1210, 70 h; read-out: ID50 (the source's name). It is filed as functional.
Data set [2] can be described thus: Half life of the drug was determined in the presence of 2-mercaptoethanol. It counts as ADME. The following applies: solution containing 2-mercaptoethanol.
The test system of data set [3] is P388. As to the kind of experiment: Percent increase in the life span of treated mice over a group of control mice injected with p388 tumor alone when administered intraperitoneally (>500) as a solution in 0.1 mL of 30%,v/v, ethanol/water; Inactive. It is filed as functional. The following applies: Mus musculus.
A short description of data set [4]: Acid dissociation constant was determined. It is filed as ADME. The procedure, abridged: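 Acridine pKa measured spectrophotometrically in 20% aqueous DMF. Values in parentheses were not measured directly: they were obtained by subtracting 0.25 pKa unit from values determined for the corresponding de-1'-NHSO2CH3 derivatives.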
The subject of data set [5] is P388. The data set is described as follows: Optimal dose administered intraperitoneally in. It counts as functional, Mus musculus.
A further data set deals with Nucleic Acid. The data set is described as follows: Binding constant to poly (dA-dT) was determined in calf thymus DNA by a fluorometric method. It counts as functional.
For data set [6], the system named is P388. As to the kind of experiment: Percent increase in the life span of treated mice over a group of control mice injected with p388 tumor alone when administered intraperitoneally (9) as a solution in 0.1 mL of 30%,v/v, ethanol/water. It counts as functional, Mus musculus.

As a reminder, the half-life is the time in which the quantity being followed falls by half. Usually ILS stands for how much longer treated animals lived than controls. As usually defined, the pKa is the pH at which an ionisable group is half protonated.

The source made the active and inactive calls. The rule behind the calls is not given here.

Consider `COc1cc(NS(C)(=O)=O)cc(OC)c1Nc1c2ccccc2nc2ccccc12`, for which the Rm in data set [1] is 0.36. Further, in the data set on L1210, the IC50 came out at 4900 nM. Further, the half-life in data set [2] was > 70 min. For the same molecule, in the data set with P388 [3], the ILS result was “inactive”. For the same molecule, the pKa in data set [4] was found to be 7.63.
In the data set on P388 [5], `CS(=O)(=O)Nc1ccc(Nc2c3ccccc3nc3ccccc23)cc1` returned an OD of 66 mg/kg/day. Further, the Rm in data set [1] is given as 0. Also, the IC50 in the data set on L1210 was found to be 35 nM. Also, the half-life in data set [2] amounted to 0.92 min.
In turn, `Cc1cc(NS(C)(=O)=O)ccc1Nc1c2ccccc2nc2ccccc12` came in with a Rm in data set [1] of 0.15. Also, the IC50 with L1210 was 100 nM. Also, the half-life in data set [2] worked out at 54 min. The K with Nucleic Acid is 380000 M⁻¹.
The molecule `Cc1cc(NS(C)(=O)=O)cc(C)c1Nc1c2ccccc2nc2ccccc12` gave a Rm in data set [1] of 0.41. For the same molecule, the IC50 with L1210 is > 10000 nM. In addition, the half-life in data set [2] is > 70 min. Moreover, the ILS result in the data set on P388 [3] was “inactive”. For the same molecule, the pKa in data set [4] came to 7.6.
In turn, `COc1cc(NS(C)(=O)=O)ccc1Nc1c2ccccc2nc2ccccc12` [AMSACRINE] returned a Rm in data set [1] of 0.18. The half-life in data set [2] amounted to 1.8 min. The same molecule came in with an ILS in the data set on P388 [6] of 111%. In the data set on Nucleic Acid, this molecule showed a K of 290000 M⁻¹.
